# Source: ChEMBL document CHEMBL1124692, “Synthesis of a tritium-labeled indolidan analogue and its use as a radioligand for phosphodiesterase-inhibitor cardiotonic binding sites” (J Med Chem, 1989)
# Assays:
# [1] = (§1) Displacement [3H]LY-186,126 from phosphodiesterase 4 of myocardial vesicles; assay type: tissue-based, Canis lupus familiaris, Myocardium
# In short: (§2)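 Canine ventricular myocardial vesicles (mixed sarcolemmal and SR; stored at –80 °C), about 100 μg protein, incubated 60 min at 25 °C in 50 mM Tris-Cl pH 7.4, 5 mM MgCl2, 0.01% BSA with 10 nM [3H]-LY186126 (79.2 Ci/mmol). Competitors in DMSO were tested at 0.003–100 μM in half-log steps. Samples were filtered on GF/C and washed with cold phosphate. Specific binding is the part displaced by 100 μM indolidan. Run in triplicate; Ki from nonlinear least-squares fits.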
# Phosphodiesterase 4 [2] = biological target: T1, Phosphodiesterase 4 (Homo sapiens, UniProt P27815+Q08499+Q07343+Q08493); assay: Binding affinity for sarcoplasmic reticulum phosphodiesterase 4 of canine ventricle; assay type: protein assay, Canis lupus familiaris; conditions: target entry is the homologue from another species
# Phosphodiesterase 4 [3] = biological target: T1, Phosphodiesterase 4; assay: Inhibition of sarcoplasmic reticulum Phosphodiesterase 4; assay type: protein assay, Canis lupus familiaris
# Phosphodiesterase 4 [4] = biological target: T1, Phosphodiesterase 4; assay: Binding affinity for Phosphodiesterase 4 of canine myocardial vesicles; assay type: protein assay, Canis lupus familiaris; conditions: target entry is the homologue from another species; in short: as §2
# Phosphodiesterase 4 [5] = biological target: T1, Phosphodiesterase 4; assay: as §1; assay type: tissue-based, Canis lupus familiaris, Myocardium; in short: as §2
Structure (SMILES),IC50 (Phosphodiesterase 4 [3]),Ki (Phosphodiesterase 4 [5]),also measured
O=C1CCC(c2ccc3c(c2)CCC(=O)N3)=NN1,,,Ki [1]: 2.5 nM
CC1CC(=O)NN=C1c1ccc2c(c1)C(C)(C)C(=O)N2C (centres undefined),120 nM,,Kd (Phosphodiesterase 4 [2]): 3.9 nM; Kd (Phosphodiesterase 4 [4]): 4.1 nM
CN1N=C(c2ccc3c(c2)CC(=O)N3)CCC1=O,,61400 nM,
CC1CC(=O)NN=C1c1ccc2c(c1)C(C)(C)C(=O)N2 (centres undefined),,0.54 nM,
CN1C(=O)C(C)(C)c2cc(C3=NNC(=O)CC3)ccc21,760 nM,,
CC1(C)C(=O)Nc2ccc(C3=NNC(=O)CC3)cc21 [INDOLIDAN],150 nM,5.4 nM,
